One assay addresses T1, UniProt A2ATE5.
T1 sequence (whole entry): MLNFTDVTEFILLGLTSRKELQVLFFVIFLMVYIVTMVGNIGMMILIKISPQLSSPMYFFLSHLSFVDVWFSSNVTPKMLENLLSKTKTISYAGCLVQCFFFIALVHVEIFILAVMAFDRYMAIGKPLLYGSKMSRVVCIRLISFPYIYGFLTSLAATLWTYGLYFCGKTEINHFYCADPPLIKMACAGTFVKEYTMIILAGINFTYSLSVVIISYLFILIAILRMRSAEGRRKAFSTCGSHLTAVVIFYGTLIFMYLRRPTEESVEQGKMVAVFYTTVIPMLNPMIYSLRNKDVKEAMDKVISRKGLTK
The conditions noted are these: stereoisomer not certain. An outline of the steps:
(§1)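 Whether a receptor–molecule pair is responsive (active) rests on the original authors' judgment that its measured signal was statistically different from baseline. Pairs without that judgment are non-responsive (inactive). Sources used varied assay methods, commonly transient luciferase assays in mammalian cell lines.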
For `C=C(CC)CCCC(C)(C)O`, the “odorant receptor agonist call” value was “inactive”.
Still for that read-out and setting: the result for `C=CC(C)=CCC=C(C)CCC=C(C)C` reads “inactive”.
As for `CC(=O)C=CC1=C(C)CCCC1(C)C`, the “odorant receptor agonist call” value was “inactive”.
On to `O=C(OCc1ccccc1)c1ccccc1O`, for which the “odorant receptor agonist call” value was “inactive”.
On to `CCc1ccccc1O`, for which the “odorant receptor agonist call” value is “inactive”.
Same read-out and setting: the result for `CC(C)=C1CCC(C)CC1=O` (stereo unspecified) reads “inactive”.
On the same count and under the same terms, the result for `CC=CC(=O)C1=C(C)CCCC1(C)C` reads “inactive”.
Still for that read-out and setting: the result for `CNc1ccccc1C(=O)OC` reads “inactive”; that for `C=CC(=C)CCC=C(C)C`, “inactive”.
With `CCCCCC(C=O)=Cc1ccccc1`, the “odorant receptor agonist call” value was “inactive”.
Still for that read-out and setting: the result for `OCC=Cc1ccccc1` reads “inactive”; that for `CC(C)CS`, “inactive”.
On to `C1CCOC1`, for which the “odorant receptor agonist call” value was “inactive”.
As for `Cc1ccc(OC(=O)C(C)C)cc1`, the “odorant receptor agonist call” value was “inactive”.
On the same count and under the same terms, the result for `OCCc1ccccc1` reads “inactive”; that for `CC(=O)OCc1ccc2c(c1)OCO2`, “inactive”.
As to `C=CC(=O)CCCCC`, the “odorant receptor agonist call” value was “inactive”.
With `CCCCCCC=CC=O`, the “odorant receptor agonist call” value was “inactive”.
Still for that read-out and setting: the result for `O=C([O-])CCCCCCC(=O)[O-].[H+].[H+]` reads “inactive”.
Same read-out and setting: then `CCN(CC)CC`, with “inactive”; and `COC(OC)c1ccccc1`, with “inactive”.
Still for that read-out and setting: then `CC(CC=O)CCCC(C)(C)O` (stereo unspecified), with “inactive”; and `CCCCCC(C)O` (stereo unspecified), with “inactive”.
Regarding `CC=Cc1ccc(OC)cc1`, the “odorant receptor agonist call” value is “inactive”.
Still for that read-out and setting: the result for `CCCO` reads “inactive”.
For `CCCCCOC(=O)CC`, the “odorant receptor agonist call” value was “inactive”.
On the same count and under the same terms, then `CC(C)=CCCC(C)=CCOC(=O)C(C)C`, with “inactive”; and `CCCCCCC(=O)OCCCC`, with “inactive”.
The same measure, in the same setting: then `CC(C)CCN`, with “inactive”; and `c1ccc2ncccc2c1`, with “inactive”; and `C=C(C)C1CCC(C)C(O)C1` (stereo unspecified), with “inactive”.
Still for that read-out and setting: the result for `CC1CCC(C(C)C)C(=O)C1` (stereo unspecified) reads “inactive”.
In the case of `CCCCCCCCCC=CC=O`, the “odorant receptor agonist call” value was “inactive”.

For another assay, the target named is T2, UniProt A2AVB0.
T2 sequence (whole entry): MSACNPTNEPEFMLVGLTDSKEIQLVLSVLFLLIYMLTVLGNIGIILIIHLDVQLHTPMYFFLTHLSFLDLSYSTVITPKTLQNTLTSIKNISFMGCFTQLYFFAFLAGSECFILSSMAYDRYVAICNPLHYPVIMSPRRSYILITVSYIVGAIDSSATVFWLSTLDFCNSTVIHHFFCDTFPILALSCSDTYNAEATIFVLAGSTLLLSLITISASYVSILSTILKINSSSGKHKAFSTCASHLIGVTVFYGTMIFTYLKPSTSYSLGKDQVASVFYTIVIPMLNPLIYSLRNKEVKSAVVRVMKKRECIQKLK
The conditions noted are these: stereoisomer not certain. The essentials: as §1
As to `C=C(CC)CCCC(C)(C)O`, the “odorant receptor agonist call” value was “inactive”.
As to `C=CC(C)=CCC=C(C)CCC=C(C)C`, the “odorant receptor agonist call” value is “inactive”.
`CC(=O)C=CC1=C(C)CCCC1(C)C`: the “odorant receptor agonist call” value is “inactive”.
Same read-out and setting: then `O=C(OCc1ccccc1)c1ccccc1O`, with “inactive”.
On the same count and under the same terms, then `CCc1ccccc1O`, with “inactive”; and `CC(C)=C1CCC(C)CC1=O` (stereo unspecified), with “inactive”; and `CC=CC(=O)C1=C(C)CCCC1(C)C`, with “inactive”.
With `CNc1ccccc1C(=O)OC`, the “odorant receptor agonist call” value was “inactive”.
On to `C=CC(=C)CCC=C(C)C`, for which the “odorant receptor agonist call” value was “inactive”.
In the case of `CCCCCC(C=O)=Cc1ccccc1`, the “odorant receptor agonist call” value is “inactive”.
On the same count and under the same terms, the result for `OCC=Cc1ccccc1` reads “inactive”.
Same read-out and setting: then `CC(C)CS`, with “inactive”; and `C1CCOC1`, with “inactive”; and `Cc1ccc(OC(=O)C(C)C)cc1`, with “inactive”.
The same measure, in the same setting: the result for `OCCc1ccccc1` reads “inactive”; that for `CC(=O)OCc1ccc2c(c1)OCO2`, “inactive”.
For `C=CC(=O)CCCCC`, the “odorant receptor agonist call” value is “inactive”.
For the molecule `CCCCCCC=CC=O`, the “odorant receptor agonist call” value was “inactive”.
In the case of `O=C([O-])CCCCCCC(=O)[O-].[H+].[H+]`, the “odorant receptor agonist call” value was “inactive”.
The same measure, in the same setting: then `CCN(CC)CC`, with “inactive”; and `COC(OC)c1ccccc1`, with “inactive”; and `CC(CC=O)CCCC(C)(C)O` (stereo unspecified), with “inactive”.
With `CCCCCC(C)O` (stereo unspecified), the “odorant receptor agonist call” value was “inactive”.
Take `CC=Cc1ccc(OC)cc1`: the “odorant receptor agonist call” value is “inactive”.
Still for that read-out and setting: then `CCCO`, with “inactive”; and `CCCCCOC(=O)CC`, with “inactive”.
Still for that read-out and setting: then `CC(C)=CCCC(C)=CCOC(=O)C(C)C`, with “inactive”.
On the same count and under the same terms, then `CCCCCCC(=O)OCCCC`, with “inactive”.
In the case of `CC(C)CCN`, the “odorant receptor agonist call” value is “inactive”.
With `c1ccc2ncccc2c1`, the “odorant receptor agonist call” value was “inactive”.
With `C=C(C)C1CCC(C)C(O)C1` (stereo unspecified), the “odorant receptor agonist call” value is “inactive”.
On the same count and under the same terms, the result for `CC1CCC(C(C)C)C(=O)C1` (stereo unspecified) reads “inactive”.
On the same count and under the same terms, then `CCCCCCCCCC=CC=O`, with “inactive”.

Source of the values: the M2OR odorant receptor database.
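Also: active if original authors judged signal statistically different from baseline.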
